# Laboratory results from ChEMBL document CHEMBL1147962, “Synthesis and antifungal activity of novel s-substituted 6-fluoro-4-alkyl(aryl)thioquinazoline derivatives” (Bioorg Med Chem, 2007).
# Active and inactive are the calls of the source. No cut-off for these calls is given here.
# Tests used:
# Fusarium graminearum [1] = experiment: Antifungal activity against Gibberella zeae at 500 ug/mL; assay type: functional
# Fusarium oxysporum [2] = experiment: Antifungal activity against Fusarium oxysporum at 500 ug/mL; assay type: functional
# Cytospora [3] = experiment: Antifungal activity against Cytospora mandshurica at 500 ug/mL; assay type: functional
# Sclerotinia sclerotiorum = experiment: Antifungal activity against Sclerotinia sclerotiorum; assay type: functional, organism-based
# Botrytis cinerea = experiment: Antifungal activity against Botrytis cinerea; assay type: functional, organism-based
# Fusarium oxysporum [4] = experiment: Increase in membrane permeability of Fusarium oxysporum at 100 ug/mL after 5 mins; assay type: functional
# Summary of the method: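 F. oxysporum cells were treated and sampled from 5 min onward over a longer time course. Cell-membrane relative permeability rate (%) was measured against an untreated control, with Hymexazol as reference.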
# Fusarium oxysporum [5] = experiment: Effect on mycelial reducing sugar content in Fusarium oxysporum after 12 hrs; assay type: functional
# Summary of the method: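 F. oxysporum mycelia were treated and sampled from 0.5 h to 12 h. Mycelial reducing sugar content (mg/mL) was measured at each time point against an untreated control.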
# Fusarium oxysporum [6] = experiment: Decrease in mycelial chitinase activity assessed as D-GlcNAc content in Fusarium oxysporum after 1 hrs; assay type: functional
# Summary of the method: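 F. oxysporum mycelia were treated over a time course up to 24 h and compared with an untreated control, with Hymexazol as reference fungicide. Chitinase activity was read as the D-GlcNAc content (mg/mL) produced by the enzyme in 1 h.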
# Fusarium graminearum [7] = experiment: Antifungal activity against Gibberella zeae; assay type: functional, organism-based
# Fusarium oxysporum [8] = experiment: Antifungal activity against Fusarium oxysporum; assay type: functional, organism-based
# Summary of the method: (§1)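 Preliminary fungicidal bioassay on plant-pathogenic fungi (G. zeae, F. oxysporum, C. mandshurica), with the commercial fungicide Hymexazol as reference.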
# Cytospora [9] = experiment: Antifungal activity against Cytospora mandshurica; assay type: functional; summary of the method: as §1
# Rhizoctonia solani = experiment: Antifungal activity against Rhizoctonia solani; assay type: functional, organism-based
# Thanatephorus cucumeris = experiment: Antifungal activity against Thanatephorus cucumeris; assay type: functional, organism-based
# Phytophthora infestans = experiment: Antifungal activity Phytophthora infestans; assay type: functional, organism-based
# [10] = system: Colletotrichum gloeosporioides; experiment: Antifungal activity against Colletotrichum gloeosporioides; assay type: functional, organism-based
# Fusarium oxysporum [11] = experiment: Effect on hyphal morphology of Fusarium oxysporum at 100 ug/mL; assay type: functional, organism-based
# Summary of the method: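 Hyphae and cell contents of treated F. oxysporum were examined microscopically against untreated control hyphae.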
# Fusarium oxysporum [12] = experiment: Inhibition of sporule germination of Fusarium oxysporum at 60 ug/mL; assay type: functional
# Summary of the method: (§2)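 F. oxysporum spores were exposed to a concentration series. Germination was scored as percentage of spores germinated, and inhibition was calculated relative to an untreated control.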
# Fusarium oxysporum [13] = experiment: Effect on sporule germination of Fusarium oxysporum at 100 ug/mL; assay type: functional; summary of the method: as §2
# Fusarium oxysporum [14] = experiment: Decrease in mycelial reducing sugar content in Fusarium oxysporum after 0.5 hrs relative to control; assay type: functional; set-up: scale not given: the % may be the effect or the level left
# Summary of the method: (§3)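 Reducing sugar content (mg/mL) of F. oxysporum mycelia was followed over time, sampled from 0.5 h to 12 h of treatment, against an untreated control.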
# Fusarium oxysporum [15] = experiment: Decrease in mycelial reducing sugar content in Fusarium oxysporum at 6 hrs; assay type: functional, organism-based; summary of the method: as §3
# Fusarium oxysporum [16] = experiment: Decrease in mycelial chitosan content in Fusarium oxysporum after 6 hrs relative to control; assay type: functional; set-up: scale not given: the % may be the effect or the level left
# Summary of the method: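 Chitosan content was measured as D-GlcNAc in F. oxysporum mycelia from treated cultures and read 6 h after inoculation. An untreated culture served as control and Hymexazol as the reference fungicide.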
# Fusarium oxysporum [17] = experiment: Increase in mycelial soluble protein content in Fusarium oxysporum relative to control after 0.5 hrs; assay type: functional
# Summary of the method: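 Soluble protein content of treated F. oxysporum mycelia was followed from 0.5 h of exposure and expressed relative to an untreated control. Hymexazol was run alongside as reference.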
Structure (SMILES),inhibition at 500 µg/mL (Fusarium graminearum [1]) [%],inhibition at 500 µg/mL (Fusarium oxysporum [2]) [%],inhibition at 500 µg/mL (Cytospora [3]) [%],EC50 (Sclerotinia sclerotiorum) [mg/L],EC50 (Botrytis cinerea) [mg/L],EC50 (Fusarium graminearum [7]) [mg/L],EC50 (Fusarium oxysporum [8]) [mg/L],EC50 (Cytospora [9]) [mg/L],EC50 (Rhizoctonia solani) [mg/L],EC50 (Thanatephorus cucumeris) [mg/L],EC50 (Phytophthora infestans) [mg/L],EC50 [10] [mg/L],also measured
Cc1cc(O)no1 [HYMEXAZOL],100,91.3,91.2,5.1,4.6,–,–,–,–,–,–,–,Activity (Fusarium oxysporum [4]): 6%; Activity (Fusarium oxysporum [5]): 0.85 mg/mL; Activity (Fusarium oxysporum [6]): 0.0411 mg/mL
C=CCSc1ncnc2ccc(F)cc12,100,92.3,96.9,35.2,42.4,37,32.2,23.3,46.3,40.6,51.2,21.4,–
Fc1ccc2ncnc(SCc3ccc(Cl)nc3)c2c1,16.3,21.9,38.5,–,–,–,–,–,–,–,–,–,–
COc1ccc(C(=O)CSc2ncnc3ccc(F)cc23)c(OC)c1OC,6.2,5.3,11.2,–,–,–,–,–,–,–,–,–,–
CCSc1ncnc2ccc(F)cc12,100,98.5,100,11.4,8.3,12.4,18.2,19.2,24.9,30.8,26.8,64.2,Activity (Fusarium oxysporum [11]): Active; inhibition at 60 µg/mL (Fusarium oxysporum [12]): 32.9%; Activity (Fusarium oxysporum [4]): 12%; Activity (Fusarium oxysporum [13]): 6.5%; Activity (Fusarium oxysporum [14]): 19.8%; Activity (Fusarium oxysporum [15]): Active; Activity (Fusarium oxysporum [5]): 0.67 mg/mL; Activity (Fusarium oxysporum [16]): 6.1%; Activity (Fusarium oxysporum [6]): 0.0364 mg/mL; Activity (Fusarium oxysporum [17]): 33.1%
CCCSc1ncnc2ccc(F)cc12,96.4,89.3,94.8,17.1,13,30.1,25.1,25.8,29.2,46.2,26.9,40.1,–
Fc1ccc2ncnc(SCc3ccc(Cl)cc3)c2c1,7.6,5.9,11.8,–,–,–,–,–,–,–,–,–,–
Fc1ccc2ncnc(SCc3ccccc3)c2c1,15,18.9,21.4,–,–,–,–,–,–,–,–,–,–
CCOC(=O)CSc1ncnc2ccc(F)cc12,13.3,20.3,30.1,–,–,–,–,–,–,–,–,–,–
